Consider one compound from article PMC9727797 (Molecular Biology of the Cell, 2022).

One data set concerns KIRC-1 cells. Nature of the data set: Preanaphase spindle monopolarity, KIRC-1 cells. It is filed as cell-based, human. The essentials: (§1)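 TP53–/– RPE-1 and KIRC-1 cells were grown in DMEM with 10% FBS, penicillin and streptomycin; KIRC-1 medium also contained 10 μM STLC. Cells on coverslips were treated overnight with increasing test-compound concentrations or DMSO. They were then methanol-fixed and stained for KIF15, tubulin and DNA. Preanaphase spindles were scored monopolar or bipolar, in triplicate with n = 100 per replicate (± SEM).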

Data set [1] addresses T1, KIF15-N700 (Homo sapiens, UniProt Q9NS87).
T1 sequence (Q9NS87 1-700 limits assumed): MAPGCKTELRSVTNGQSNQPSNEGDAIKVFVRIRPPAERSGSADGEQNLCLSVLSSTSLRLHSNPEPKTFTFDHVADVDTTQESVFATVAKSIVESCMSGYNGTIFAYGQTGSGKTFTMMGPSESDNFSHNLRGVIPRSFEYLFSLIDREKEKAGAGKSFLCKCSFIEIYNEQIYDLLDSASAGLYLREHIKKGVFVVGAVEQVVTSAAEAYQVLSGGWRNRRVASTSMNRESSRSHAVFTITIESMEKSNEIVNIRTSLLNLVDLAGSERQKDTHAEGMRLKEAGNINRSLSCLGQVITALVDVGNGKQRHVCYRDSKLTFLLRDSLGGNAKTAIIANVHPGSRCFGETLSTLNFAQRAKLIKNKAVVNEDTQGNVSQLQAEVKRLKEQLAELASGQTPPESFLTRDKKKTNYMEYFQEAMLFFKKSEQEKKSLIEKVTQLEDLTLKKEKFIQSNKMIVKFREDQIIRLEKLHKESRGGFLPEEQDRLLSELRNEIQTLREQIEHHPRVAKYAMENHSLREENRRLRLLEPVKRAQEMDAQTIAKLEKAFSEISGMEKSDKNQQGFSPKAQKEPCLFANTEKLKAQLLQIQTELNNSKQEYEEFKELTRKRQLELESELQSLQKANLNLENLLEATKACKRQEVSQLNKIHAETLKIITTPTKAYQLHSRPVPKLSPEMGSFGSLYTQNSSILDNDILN
Description: Microtubule binding to coverslip via KIF15 in gliding assay. The conditions noted are these: 1 min postdrug addition; 24 µM Munesib-1 or 100 µM Fift-IN. In outline: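 During KIF15-N700 gliding assays, microtubules bound to the coverslip were counted immediately before adding drug and after 1 min of incubation. Test compound was 24 µM or 100 µM; DMSO served as control. Results are expressed as the percentage of microtubules remaining bound.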

Another data set relates to TP53–/– RPE-1 cells. Nature of the data set: Preanaphase spindle morphology, RPE-1 cells. It is filed as cell-based, human. The conditions noted are these: increasing concentrations. In outline: as §1
The target in data set [2] is T1, KIF15-N700. Nature of the data set: Microtubule gliding assay. It is filed as biochemical. The essentials:
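His6-KIF15-N700 was expressed in High Five insect cells, then purified by Ni-NTA and Superdex 200 gel filtration. Microtubule gliding was imaged every 5 s for 1 min at 100×. Velocity was taken as distance travelled in 1 min, from ≥15 microtubules at each of three slide locations (n ≥ 50 per slide). Concentration-response curves used eight concentrations from 10 nM up to 30 or 100 µM, in triplicate. Single-point derivative tests used 25 µM.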

The target in data set [3] is T2, KIF15-N420 (Homo sapiens, UniProt Q9NS87).
T2 sequence (Q9NS87 1-420 limits assumed): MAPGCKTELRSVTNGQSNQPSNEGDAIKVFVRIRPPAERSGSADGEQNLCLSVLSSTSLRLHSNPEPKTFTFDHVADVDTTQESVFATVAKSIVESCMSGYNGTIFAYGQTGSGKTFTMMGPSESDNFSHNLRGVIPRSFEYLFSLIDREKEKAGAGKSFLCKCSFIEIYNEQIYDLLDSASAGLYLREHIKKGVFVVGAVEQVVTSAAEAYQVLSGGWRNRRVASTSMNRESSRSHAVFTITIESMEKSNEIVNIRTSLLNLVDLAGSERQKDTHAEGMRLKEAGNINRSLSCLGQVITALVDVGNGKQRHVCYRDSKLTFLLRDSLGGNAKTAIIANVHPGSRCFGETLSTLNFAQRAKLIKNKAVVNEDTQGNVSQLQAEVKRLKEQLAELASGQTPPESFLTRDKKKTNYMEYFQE
Nature of the data set: Microtubule-dependent steady-state ATPase assay. It is filed as biochemical. The conditions noted are these: 2 mM ATP; for kcat, microtubule-dependent ATPase: fit ± 95% CI. The essentials:
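Microtubule-dependent KIF15-N420 ATPase used an NADH-coupled read-out (A340, 25°C), with rates normalised to active motor concentration. ATP was held at 2 mM and microtubules varied over eight concentrations from 0 to 8 μM. Test compound was at 3, 5, 20 or 30 μM, with a DMSO control. Michaelis-Menten fits were weighted by 1/SEM, n = 6–9 per microtubule concentration. kcat and Km are given as fit ± 95% CI.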

Data set [4] is described as follows: Precipitation observed in culture media. The class given is physicochemical.
The target of data set [5] is T2, KIF15-N420. Description: ATP-dependent steady-state ATPase assay. To be noted: 30 μM compound, 3 μM microtubules, fit ± 95% confidence interval. The class given is biochemical. In outline: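 KIF15-N420 ATPase measured by NADH-coupled assay, with absorbance at 340 nm followed over time at 25°C. Rates were divided by active motor concentration. ATP was varied, with microtubules held at 3 μM. Test compound was 30 μM, or an equal volume of DMSO. Michaelis-Menten fits were weighted by 1/SEM, with n = 5–7 per concentration. kcat and Km are reported as fit ± 95% confidence interval.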

Setting [6] is: 24 µM Munesib-1 or 100 µM Fift-IN.

As usually defined, the IC50 is the concentration that inhibits the measured activity by half. For the compound `COC(=O)c1ccc2c(c1)N(C)S(=O)(=O)c1cnc(SC)nc1-2` [Munesib-1, Methyl 6-methyl-2-(methylthio)-6H-benzo[c]pyrimido[4,5-e][1,2]thiazine-8-carboxylate 5,5-dioxide], in the data set on KIRC-1 cells (75 μM), the “effect on monopolar spindles compared with Fift-IN” value is on record as “comparatively modest” and the monopolar spindles result is “less than 70%”. Moreover, in the data set with KIRC-1 cells (increasing concentrations), the “monopolarity index relative to cells treated with DMSO” value is “concentration-dependent increase”. Besides, the “microtubules remaining bound to the coverslip via KIF15” value at KIF15-N700 [1] is “little effect on binding”. Further, the “effect on spindle morphology” value in the data set with TP53–/– RPE-1 cells is listed as “little effect on spindle morphology”. Further, at KIF15-N700 [2] (24 μM Munesib-1), the “gliding velocity after removal of compound (wash-out)” value is “nearly restored to baseline” and the “microtubule gliding on addition of compound (wash-in)” value was “fully abrogated”. Moreover, on KIF15-N700 [2] (setting [6]), the “inhibition of microtubule gliding, KIF15” value is “robustly inhibited” and the “reversibility of inhibition (washout experiment)” value is “reversible inhibitor”. In addition, on KIF15-N700 [2] (25 µM, singlicate), the “% inhibition of KIF15 microtubule gliding activity” value is reported as “completely eliminates”. Further, on KIF15-N700 [2] (IC50, microtubule gliding assay, KIF15-N700), inhibition was half-maximal at 400 nM (IC50). Also, at KIF15-N700 [2] (in vitro ATPase and microtubule gliding assays), the “fold stronger inhibitory action against KIF15 than Fift-IN” value is reported as “roughly 10 fold”. Also, the “kcat, microtubule-dependent ATPase” value on KIF15-N420 [3] (3 μM compound) is reported as 8.5 ± 1 s^–1. Further, the “kcat, microtubule-dependent ATPase” value at KIF15-N420 [3] (5 μM compound) was determined as 8.2 ± 3 s^–1. Further, the “kcat, microtubule-dependent ATPase” value on KIF15-N420 [3] (30 μM compound) is on record as 11.6 ± 6 s^–1. Also, the “mode of inhibition with respect to microtubules” value at KIF15-N420 [3] is on record as “less conclusive”. In addition, the solubility observation entry in data set [4] is given as “often precipitated in culture media”. Further, the “kcat, ATP-dependent ATPase” value on KIF15-N420 [5] came out at 2.6 ± 0.4 s^–1.
